# Screening data deposited in PubChem by several laboratories.
# Hits are enriched below; roughly 1.9% of the tested compounds scored in any of these assays.
# UBC13 inh: inhibitors of human UBC13 polyubiquitin chain formation; AID 485273; inhibition, % at 20 µM; TR-FRET; actives 0.47% (n = 330,000); P61088; in the data active = inhibition above about 45%, passing the limit was not always enough
# Target sequence (P61088 whole entry, looked up): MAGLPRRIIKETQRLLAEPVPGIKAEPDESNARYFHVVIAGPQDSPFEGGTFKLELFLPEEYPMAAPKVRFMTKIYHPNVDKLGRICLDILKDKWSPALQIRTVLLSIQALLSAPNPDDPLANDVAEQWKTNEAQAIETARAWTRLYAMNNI
# SR-BI HDL uptake: mouse SR-BI HDL lipid transfer inhibition; inhibition, % at 12.5 µM; actives 0.96% (n = 320,000); Q61009; ldlA[mSR-BI] CHO cells, DiI-HDL uptake fluorescence, 3 h;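 active = mean replicate inhibition of at least 70% and a set share of replicates each scoring 70 or more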;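 note: 0% = median of neutral control wells and 100% = median of positive control wells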
# Neddylation inh: inhibitors of human cullin neddylation; P61081+Q13564; TR-FRET cullin neddylation, biochemical; inhibition, % at 25 µM; actives 0.58% (n = 360,000); in the data active = inhibition above about 36%
# SR-BI DiI-HDL act: enhances SR-BI lipid uptake from DiI-HDL | CHO ldlA[mSR-BI] cells, DiI-HDL uptake fluorescence, 3 h; 100 = double the neutral-control signal | activation, % at 12.5 µM | actives 0.096% (n = 320,000) | AID 504775;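 active = mean replicate activation of at least 60% and every replicate at or above 60%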;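 note: 0% = median plate neutral-control signal and 100% = twice that signal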
#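 System: LDL receptor-deficient CHO ldlA cells overexpressing murine SR-BI | Timing: 3 h uptake period with compound, 37 °C | Medium: HEPES-buffered (25 mM, pH 7.4) F12 plus 0.5% BSA | Dosing: Single-point compound dose | Signal: Bottom-read fluorescence, 550/595 nm | Read-out: Retained DiI signal reflecting DiI-HDL uptake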
# * = called active by the depositor; i = inactive; ? = inconclusive; · = not tested or not shown.
SMILES,UBC13 inh,SR-BI HDL uptake,Neddylation inh,SR-BI DiI-HDL act
CN=c1scc(-c2ccco2)n1/N=C/c1ccc(O)c(O)c1,-11,73*,-2,-73
N#Cc1cc([N+](=O)[O-])ccc1NC(=O)COC(=O)C1CCC(=O)N1 (stereo not given),-3,-22,-39,22
Cc1cc(-c2nnc(SCCC(=O)Nc3ccccc3)o2)no1,-5,-4,3,4
COc1cc(NC(=S)NC(=O)c2c(OC)cccc2OC)ccc1NC(=O)c1cccs1,-7,74*,23,-74
COc1ccc2oc(C(=O)OC(C)C(=O)N(C)c3ccccc3)c(C)c2c1 (stereo not given),8,12,56*,-12
COc1cc(NC(=O)NCc2ccco2)ccc1-c1ccc(NC(=O)NCc2ccco2)cc1OC,·,74*,28,-74
CN(Cc1cnn(-c2ccccc2)c1)C(=O)c1cccc(S(=O)(=O)Nc2ccccc2F)c1,·,·,-1,·
CCCCCCn1c(=O)n2n(c1=O)[C@@H]1CN(S(=O)(=O)c3ccc(C)cc3)C[C@]1(O)[C@@H](OC(=O)NCc1ccc(OC)c(OC)c1)C2,·,·,0,·
Cc1csc(NC(=O)C2CC(=O)N(c3ccc(C)c(C)c3)C2)n1 (stereo not given),3,6,8,-6
Cc1ccc(-c2nn3c(C)nnc3s2)cc1NC(=O)c1ccc(-c2ccc(Cl)cc2Cl)o1,26,79*,·,-79
COc1cc2ccccc2cc1C(=O)N/N=C/c1cccnc1,-2,9,-12,-9
C=CCSc1nc2sc3c(c2c(=O)n1-c1ccc(C)cc1)CCN(C)C3,10,-11,-2,11
Cc1cc(-c2n[nH]c(=S)n2/N=C/c2ccc(Br)s2)n[nH]1,-19,-17,-16,17
CCN=C1S/C(=C\c2ccc(-c3cccc(C(=O)O)c3)o2)C(=O)N1CC,1,-66,49*,?
COc1ccc(-c2cc3ccc(O)cc3oc2=O)cc1OC,10,-7,38,7
Cc1noc(C)c1COc1ccc(C(=O)Nc2ccccc2)cc1,-5,68,-15,-68
CCOC(=O)C1CCCN(C(=O)c2ccc3nc(-c4cccc(OC)c4)oc3c2)C1 (stereo not given),4,-2,10,2
CCN(CC)CCCNC(=O)c1cc2c(-c3cccc(OC)c3)nn(C)c2s1,33,19,·,-19
CCOC(=O)/C(=N\Nc1ccccc1[N+](=O)[O-])c1csc(N)n1,-65,78*,-32,-78
CCc1cc2cccc(C)c2nc1SCC(=O)NNC(=O)c1ccco1,13,-15,-122,15
COc1ccccc1-c1oc2ccccc2c1-c1ccc2cc[nH]c2c1,17,80*,·,-80
CCC1=NN(C(=O)c2ccc([N+](=O)[O-])cc2)C(O)(c2ccccc2)C1 (stereo not given),-46,82*,-37,-82
Cc1ccc2c(c1)c(C)cc[n+]2Cc1ccccc1,14,-4,-4,4
Cc1[nH]n2c(=O)c3c(nc2c1-c1ccccc1)CCC3,12,-2,36,2
COc1ccc(NCC(=O)N/N=C/c2cc([N+](=O)[O-])ccc2N2CCCC2)cc1,-37,86*,-46,-86
SMILES,UBC13 inh,SR-BI HDL uptake,Neddylation inh,SR-BI DiI-HDL act
O=C(c1ccc(S(=O)(=O)NCc2ccco2)cc1)N1CCCC1,-1,-1,-9,1
COc1ccc2c(c1)c(C)cc[n+]2Cc1ccccc1,6,-13,43*,13
CCCCNC(=O)C(NC(=O)Cc1cc(OC)cc(OC)c1)C(=O)c1ccccc1 (stereo not given),·,·,9,·
CCOC(=O)C1=C(COC(=O)C2(C)CC2(Cl)Cl)NC(=O)NC1c1ccc(OC)cc1 (stereo not given),6,73*,5,-73
CCCCC(c1nc2ccccc2[nH]1)n1c(-c2ccccc2)nc2ccccc21 (stereo not given),·,·,-41,·
CCCS(=O)(=O)NC(=O)C1(C)CCCN(C(=O)c2ccc(SC(F)(F)F)cc2)C1 (stereo not given),·,·,-2,·
COc1ccc(S(=O)(=O)N(C)C2CCN(C)CC2)cc1,4,-263,-3,263*
COc1ccc(/C=N/NC(=O)c2nc(-c3ccccc3)n(-c3ccccc3)n2)cc1,8,1,3,-1
CCc1cc2cc(C)c(C)cc2nc1SCC(=O)NNC(=O)c1ccco1,-3,75*,-59,-75
CCOC(=O)c1ccc(NC(=O)c2cccc(S(=O)(=O)N3CCOCC3)c2)cc1,-5,83*,12,-83
CC(C)(C)C(=O)Nc1nc2cc3c(cc2s1)OCO3,5,·,-2,·
Oc1ccccc1C=NNC(=S)Nc1ccc(F)cc1,·,101*,45*,-101
C#CCOCCOCCOCCNc1nc(N2CCN(C(=O)[C@H]([C@@H](C)CC)n3cc([C@@H](N)CO)nn3)CC2)nc(N2CCN(C(=O)[C@H](CCCCN)n3cc([C@@H](N)C(C)CC)nn3)CC2)n1 (stereo not given in full),3,-3,-4,3
Cc1c(C)n(C)c2ccc(C(=O)Nc3cccc4ccccc34)cc12,0,81*,13,-81
Cc1cc(C(=O)Nc2nc3ccc(S(C)(=O)=O)cc3s2)c(C)o1,4,82*,-173,-82
CC1CCN(C(=O)c2ccccc2SCC(=O)NCC2CCCCC2)CC1,-3,i,0,588*
COc1c(C(=O)Nc2ccc(CN3CCOCC3)cc2)cc2ccccc2c1Br,3,59,-94,-59
S=c1[nH]nc(-c2n[nH]c3c2CCC3)n1/N=C/C=C/c1ccco1,-2,·,55*,·
Cc1ccc(C(=O)NNC(=S)NC(=O)c2ccccc2)cc1,-34,4,39*,-4
CCN(CC)CCNC(=O)CN1C(=O)CSc2ccc(S(=O)(=O)N3CCOCC3)cc21,·,·,4,·
N#Cc1ccc(CNC(=O)N2CCOCC2)cc1,-12,-27,-11,27
COc1cc(C2c3cc(O)c(OC)cc3CC(C(=O)O)C2CO)ccc1O (stereo not given),·,-1,4,1
O=C(c1ccc(C(F)(F)F)cc1)N1CCN(c2ccc(N3CCOCC3)nn2)CC1,13,-9,59*,9
O=C(O)c1cc(-c2ccc(/C=C3\NC(=O)N(c4ccc(Cl)cc4)C3=O)o2)ccc1Cl,-18,2,65*,-2
COc1cc(OC)cc(C(=O)NNC(=O)c2cc3ccccc3cc2O)c1,5,114*,19,-114
N#CC1(C#N)C(c2ccccc2)OC23CCCCC2C1(C#N)C(=N)O3 (stereo not given),-1,-14,·,14
CCNC(=S)N(CCN(C)C)Cc1cc2cc3c(cc2[nH]c1=O)OCO3,-7,13,53*,-13
